{"source": "paper PMC8897028", "about": "(Acta Pharmaceutica Sinica. B, 2021)", "key": {"hTRPV3": {"molecular_target": "T1, hTRPV3 (Homo sapiens, UniProt Q8NET8)", "T1 sequence (Q8NET8 1-790)": "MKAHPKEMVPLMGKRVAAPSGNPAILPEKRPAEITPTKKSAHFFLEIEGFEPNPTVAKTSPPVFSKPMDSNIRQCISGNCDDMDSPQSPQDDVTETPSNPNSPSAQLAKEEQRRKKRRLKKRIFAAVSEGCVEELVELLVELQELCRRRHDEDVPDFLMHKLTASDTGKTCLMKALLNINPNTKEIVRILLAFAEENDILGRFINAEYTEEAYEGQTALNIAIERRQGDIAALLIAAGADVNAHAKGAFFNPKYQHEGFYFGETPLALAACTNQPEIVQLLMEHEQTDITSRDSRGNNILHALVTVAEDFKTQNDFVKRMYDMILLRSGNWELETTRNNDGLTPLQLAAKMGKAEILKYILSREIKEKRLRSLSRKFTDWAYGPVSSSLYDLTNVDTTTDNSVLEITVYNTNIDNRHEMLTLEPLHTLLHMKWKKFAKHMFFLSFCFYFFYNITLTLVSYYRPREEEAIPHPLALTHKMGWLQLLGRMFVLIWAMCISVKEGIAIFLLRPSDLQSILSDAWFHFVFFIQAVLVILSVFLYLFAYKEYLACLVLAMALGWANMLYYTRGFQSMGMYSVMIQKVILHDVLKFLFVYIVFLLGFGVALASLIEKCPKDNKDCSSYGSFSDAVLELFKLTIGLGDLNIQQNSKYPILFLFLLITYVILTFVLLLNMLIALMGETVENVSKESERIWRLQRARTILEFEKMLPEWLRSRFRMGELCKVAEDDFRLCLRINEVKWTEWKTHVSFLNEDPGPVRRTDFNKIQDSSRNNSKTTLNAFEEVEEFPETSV", "assay": "inside-out single-channel recordings of HEK293 cells overexpressing hTRPV3", "type": "biochemical", "procedure,_shortened": "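Inside-out patches from EGFP-identified HEK293 cells, 18 h after hTRPV3 transfection, used 6–10 MΩ pipettes. Patches were held at 0 mV, then stepped to +80 mV. Currents were sampled at 10 kHz, filtered at 2.9 kHz, at 22–24 °C. All-points histograms were Gaussian-fitted for conductance and mean open probability; n = 4.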"}, "hTRPA1": {"molecular_target": "hTRPA1 (Homo sapiens, UniProt O75762)", "sequence (O75762 whole entry)": "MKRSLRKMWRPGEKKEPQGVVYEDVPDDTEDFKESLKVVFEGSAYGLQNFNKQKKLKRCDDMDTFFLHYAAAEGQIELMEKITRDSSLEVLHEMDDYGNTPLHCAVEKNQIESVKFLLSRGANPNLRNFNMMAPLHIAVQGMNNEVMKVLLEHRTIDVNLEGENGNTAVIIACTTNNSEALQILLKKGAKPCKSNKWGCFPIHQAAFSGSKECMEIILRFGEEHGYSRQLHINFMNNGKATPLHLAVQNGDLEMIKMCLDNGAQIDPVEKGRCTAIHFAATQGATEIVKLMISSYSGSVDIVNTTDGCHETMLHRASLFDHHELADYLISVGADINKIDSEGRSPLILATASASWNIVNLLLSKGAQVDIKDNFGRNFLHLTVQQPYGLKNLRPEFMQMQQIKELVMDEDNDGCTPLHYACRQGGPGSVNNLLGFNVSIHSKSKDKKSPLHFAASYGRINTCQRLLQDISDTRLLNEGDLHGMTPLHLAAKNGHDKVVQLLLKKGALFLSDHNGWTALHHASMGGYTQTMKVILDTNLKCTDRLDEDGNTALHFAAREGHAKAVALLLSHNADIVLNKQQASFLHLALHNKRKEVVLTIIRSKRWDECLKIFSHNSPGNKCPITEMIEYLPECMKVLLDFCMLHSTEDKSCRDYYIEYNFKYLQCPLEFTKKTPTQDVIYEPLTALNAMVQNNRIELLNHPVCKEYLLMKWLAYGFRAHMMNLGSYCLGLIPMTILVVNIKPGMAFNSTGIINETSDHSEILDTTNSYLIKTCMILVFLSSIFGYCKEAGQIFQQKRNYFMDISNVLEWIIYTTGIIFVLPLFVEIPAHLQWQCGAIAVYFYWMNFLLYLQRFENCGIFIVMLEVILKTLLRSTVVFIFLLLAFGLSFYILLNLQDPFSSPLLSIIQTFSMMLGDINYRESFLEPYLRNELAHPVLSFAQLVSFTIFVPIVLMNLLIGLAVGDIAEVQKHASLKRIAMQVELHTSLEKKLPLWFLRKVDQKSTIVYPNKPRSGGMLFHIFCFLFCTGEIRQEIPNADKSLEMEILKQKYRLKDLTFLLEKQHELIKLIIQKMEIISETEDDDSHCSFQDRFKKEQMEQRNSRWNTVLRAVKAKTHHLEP", "assay": "whole-cell patch-clamp of TRPA1 currents in HEK293 cells", "type": "cell-based", "details": "ruthenium red 20 μmol/L; current activated by AITC 300 μmol/L", "procedure,_shortened": "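Human channel cDNAs were transiently transfected into HEK293 cells with Lipofectamine 2000. EGFP-positive cells were recorded whole-cell 18 h later at 22–24 °C with ~4.0 MΩ fire-polished pipettes. Cells were held at 0 mV with 500-ms ramps from −100 to +100 mV every 2 s. Test compound in perfusion solution was co-applied with agonist, and average current inhibition was summarised; n = 4–6.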"}, "[1]": {"tested_on": "HEK293 cells expressing hTRPV3", "assay": "cell death assay", "type": "cell-based, human", "details": "12 h, n = 4", "procedure,_shortened": "(§1)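 HEK293 cells 12 h after hTRPV3 transfection, or HaCaT cells, were seeded in six-well plates, randomly split into 6 groups, and treated 12 h in culture medium. Cells were detached with 0.25% trypsin (HEK293 1 min; HaCaT 7 min), centrifuged, and stained 30 min in PBS with Hoechst and PI. Five random fields per group were imaged. Death ratio = PI-labelled over Hoechst-labelled nuclei, averaged over five images; n = 4.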"}, "mTRPV3 H426A": {"molecular_target": "T2, mTRPV3 H426A (Mus musculus, UniProt Q8K424, H426A)", "T2 sequence (Q8K424 1-791 H426A)": "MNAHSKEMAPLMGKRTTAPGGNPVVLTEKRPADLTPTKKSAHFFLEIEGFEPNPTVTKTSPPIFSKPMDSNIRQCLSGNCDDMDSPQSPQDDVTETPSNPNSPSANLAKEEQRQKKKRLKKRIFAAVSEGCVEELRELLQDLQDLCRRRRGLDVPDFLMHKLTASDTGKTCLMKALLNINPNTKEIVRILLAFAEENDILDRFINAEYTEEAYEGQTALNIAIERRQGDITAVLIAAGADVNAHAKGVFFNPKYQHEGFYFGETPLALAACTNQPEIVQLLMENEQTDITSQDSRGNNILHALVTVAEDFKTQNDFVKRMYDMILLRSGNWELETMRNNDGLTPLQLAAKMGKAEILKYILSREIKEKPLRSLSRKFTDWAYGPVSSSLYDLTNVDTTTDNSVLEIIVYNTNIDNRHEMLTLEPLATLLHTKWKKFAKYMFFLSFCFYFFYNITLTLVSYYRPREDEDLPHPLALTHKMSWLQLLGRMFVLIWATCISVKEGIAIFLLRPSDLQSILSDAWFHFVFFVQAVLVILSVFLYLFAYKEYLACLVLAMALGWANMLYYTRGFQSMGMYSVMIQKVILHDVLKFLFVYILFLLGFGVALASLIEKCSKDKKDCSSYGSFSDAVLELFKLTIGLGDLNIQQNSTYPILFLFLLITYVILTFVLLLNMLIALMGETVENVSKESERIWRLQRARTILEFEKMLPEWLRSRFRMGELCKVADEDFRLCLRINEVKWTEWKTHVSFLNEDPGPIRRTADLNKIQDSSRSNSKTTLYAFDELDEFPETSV", "assay": "whole-cell patch-clamp of mTRPV3 H426A mutant in HEK293 cells", "type": "cell-based", "procedure,_shortened": "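The sequence-confirmed site-directed mTRPV3 mutant was transiently expressed in HEK293 cells, and EGFP-positive cells were recorded whole-cell 18 h post-transfection. Cells were held at 0 mV with 500-ms ramps from −100 to +100 mV every 2 s, at 22–24 °C. Compounds were diluted in perfusion solution.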"}, "C57BL/6J mice": {"tested_on": "C57BL/6J mice", "assay": "ear swelling and chronic pruritus model induced by TRPV3 agonist carvacrol", "type": "in vivo, mouse", "details": "3% carvacrol only; recorded 1 h on day 7", "procedure,_shortened": "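Male C57BL/6J mice, 8–10 weeks old, were acclimatised for at least one week at 22 ± 2 °C on a 12 h light/dark cycle. The right ear received topical 3% carvacrol in ethanol/olive oil (4/1, v/v) once daily for 6 days. Test compound (1.0 mmol/L in 50 μL solvent) was applied 30 min after carvacrol; vehicle was solvent with 1% DMSO. Scratching was recorded for 1 h on day 7; n = 6–8 mice per group.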"}, "[2]": {"tested_on": "HEK293 cells expressing hTRPV3", "assay": "cell proliferation MTT assay, HEK293 cells transfected with hTRPV3", "type": "cell-based, human", "details": "carvacrol 300 μmol/L, 24 h", "procedure,_shortened": "(§2)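 hTRPV3-transfected HEK293 or HaCaT cells were plated at 5 × 10^3 per well for 24 h, then exposed 24 h to TRPV3 activator and/or inhibitor in culture medium. MTT (5 mg/mL solution) was added for 4 h. Medium was removed, formazan dissolved in DMSO, and absorbance read at 490 nm.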"}, "HaCaT cells [3]": {"tested_on": "HaCaT cells", "assay": "cell death assay", "type": "cell-based, human", "details": "carvacrol 300 μmol/L alone; 12 h", "procedure,_shortened": "as §1"}, "HaCaT cells [4]": {"tested_on": "HaCaT cells", "assay": "cell proliferation MTT assay, HaCaT cells", "type": "cell-based, human", "details": "carvacrol 300 μmol/L, 24 h", "procedure,_shortened": "as §2"}}, "data": [{"smiles": "N.N.N.N.N.N.N.N.N.N.N.N.N.N.[Cl-].[Cl-].[Cl-].[Cl-].[Cl-].[Cl-].[O-2].[O-2].[Ru+3].[Ru+3].[Ru+4]", "note": "[ruthenium red, reference compound]", "values": [{"measurement": "channel open probability", "setting": "hTRPV3; RR 20 μmol/L with carvacrol 300 μmol/L, from 26.9 ± 5.5%, n = 4", "result": "0.5 ± 0.4", "unit": "%"}, {"measurement": "single-channel conductance", "setting": "hTRPV3; RR 20 μmol/L with carvacrol 300 μmol/L, from 175.2 ± 0.9 pS, n = 4", "result": "122.8 ± 5.5", "unit": "pS"}, {"measurement": "inhibition of TRPA1 current", "setting": "hTRPA1", "result": "inhibited"}, {"measurement": "cell death ratio", "setting": "[1]; ruthenium red positive control with carvacrol 300 μmol/L", "result": "14.3 ± 1.7", "unit": "%"}]}, {"smiles": "NCCOB(c1ccccc1)c1ccccc1", "note": "[2-APB, 2-aminoethoxydiphenyl borate, reference compound]", "values": [{"measurement": "activation of H426A mutant channel", "setting": "mTRPV3 H426A; 2-APB 50 μmol/L", "result": "not activated"}]}, {"smiles": "Cc1ccc(C(C)C)cc1O", "note": "[carvacrol, reference compound]", "values": [{"measurement": "number of scratching bouts", "setting": "C57BL/6J mice", "result": "113.0 ± 16.9"}, {"measurement": "increase of channel open probability versus vehicle", "setting": "hTRPV3; carvacrol 300 μmol/L alone", "result": "about 90 fold"}, {"measurement": "single channel conductance", "setting": "hTRPV3; carvacrol 300 μmol/L alone", "result": "168.4 ± 2.1", "unit": "pS"}, {"measurement": "channel open probability", "setting": "hTRPV3; carvacrol 300 μmol/L alone, vehicle control 0.3 ± 0.2%", "result": "26.9 ± 5.5", "unit": "%"}, {"measurement": "cell proliferation", "setting": "[2]", "result": "suppressed the cell proliferation"}, {"measurement": "cell death ratio", "setting": "HaCaT cells [3]", "result": "13.0 ± 2.1", "unit": "%"}, {"measurement": "cell proliferation", "setting": "HaCaT cells [4]", "result": "suppressed the cell proliferation"}, {"measurement": "activation of H426A mutant current", "setting": "mTRPV3 H426A; carvacrol 300 μmol/L", "result": "activated"}, {"measurement": "cell death ratio", "setting": "[1]; carvacrol 300 μmol/L alone, vehicle 5.3 ± 0.5%", "result": "21.1 ± 1.9", "unit": "%"}]}]}
